Assay outcomes as filed in PubChem BioAssay.
Shown are actives, neighbours in structure and some others; about 3.7% of the full set was active somewhere.
Insulin prom inh: inhibitors of insulin promoter-driven GFP, primary screen, imaging, TRM-6 cells (human fetal islet line), eGFP reporter, cell count. AID 1273, 2008. inhibition, % at 2 µM. hit rate 0.9% among 130,000. reporter expression induced with tamoxifen;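 active = inhibition above the mean plus 3 SD, with well images judged a real hit on visual review, cut at about 60% in these data, passing the limit was not always enough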
BB579 growth dn: growth inhibitors of yeast BB579 in restrictive medium, primary screen, yeast lifespan-shortening project, S. cerevisiae. OD615, 48 h. inhibition, % at 10 µM. hit rate 0.51% among 140,000;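 active = inhibition above a set limit, 3 SD over the mean compound inhibition, cut at about 44% in these data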
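Test system: Saccharomyces cerevisiae DeaD strain BB579, replicative lifespan model yeast | Buffer or medium: Restrictive CSMM-D medium | Doses: One dose, 10 µM compound with 0.25% DMSO | Incubation: 48 h exposure, 30 °C | Detection: Culture absorbance at 615 nm | Control set: Amphotericin B at 10 µg/mL as positive control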
Yeast lifespan up: compounds extending yeast replicative lifespan, primary screen, S. cerevisiae, OD615. hit rate 0.68% among 130,000. AID 775, 2007. S. cerevisiae growth with nicotinamide; deaD strain in restrictive glucose medium. inhibition of the nicotinamide effect, % at 10 µM;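 active = inhibition above a set limit, placed 3 SD over the median of all compounds, cut at about 26% in these data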;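 also: 0% = nicotinamide-treated wells and 100% = cells grown without nicotinamide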
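Material: Modified budding yeast, DeaD strain | Medium: Restrictive glucose medium | Probe or stimulus: 1.5 mM nicotinamide | Dosing: Single dose 10 µM compound, 0.25% DMSO | Times: 48 h at 30 °C | Technique: OD615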
RAM inhibit: inhibitors of the yeast RAM network, primary screen, dse1pr::URA3 reporter, 5-FOA selection; S. cerevisiae dse1pr::URA3 reporter, 5-FOA growth OD615, 2 d; analog-sensitive cbk1-as2 kinase mutant strain; inhibition, % at 50 µM; hit rate 1.8% among 190,000; AID 868, 2007;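 active = inhibition above a set limit, 3 SD over mean compound inhibition, cut at about 8.4% in these data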;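 also: 0% = DMSO-only wells with no growth and 100% = 10 µM 1-NA-PP1 full growth; inhibition rescues growth on 5-FOA so higher OD means more RAM inhibition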
Efa HMGR inh: inhibitors of E. faecalis class II HMGR, primary screen, biochemical, Enterococcus faecalis; AID 1066, 2008; HMG-CoA reductase (Enterococcus faecalis, mvaE); inhibition, % at 10 µM; purified E. faecalis HMGR, NADPH absorbance 340 nm kinetic; hit rate 0.41% among 190,000;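 active = inhibition above a set limit, the median over all tested compounds plus 3 SD, cut at about 9.5% in these data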;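 also: enzyme runs in reverse so mevalonate oxidation gives rising NADPH absorbance; 0% = complete reaction with DMSO and 100% = background rate lacking mevalonate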
* marks the source's active call; other numbers are inactive results; nt = no result shown.

SMILES	Insulin prom inh	BB579 growth dn	Yeast lifespan up	RAM inhibit	Efa HMGR inh
CS(=O)(=O)N(CC(=O)N1CCCCC1)c1ccc2c(c1)OCO2	-13.6	-27.1	-24.1	3.3	-8.0
O=[N+]([O-])c1cc(S(=O)(=O)C(F)(F)F)ccc1Sc1nc2ccccc2s1	-3.5	-22.3	21.3	8.5*	-0.6
Cn1ccc(=S)c2ccccc21	88.9*	nt	nt	0.7	8.1
Cc1nn(-c2ccccc2)c(Cl)c1/C=N/Nc1nc2ccccc2n1C	77.8*	-32.3	-5.2	-0.7	-4.2
CCCCC(=O)Nc1ccc(C(=O)NNC(=S)NC(=O)c2cccs2)cc1	nt	-23.2	35.7*	0.0	-2.5
COc1ccc(CN2CCN(C(=O)CC(C)C)CC2)cc1OC	-12.9	-5.7	-14.1	-0.3	-4.3
CCOc1ccccc1OCCCCCc1c(C)n[nH]c1C	nt	-18.5	-7.3	-0.6	-4.1
Cc1ccc(CNC(=O)c2ccc(CN3CCOCC3)cc2)cc1	nt	-51.7	-7.0	2.9	11.4*
Cc1ccc(-c2cc(C(F)F)n3ncc(C(=O)Nc4ccc(S(=O)(=O)Nc5ccccc5C)cc4)c3n2)cc1	-21.4	-35.1	-8.8	6.2	10.4*
O=C(C1=C[C@@H](c2ccc(Br)cc2)C[C@@H](OCc2ccc(CO)cc2)O1)N1CCOCC1	nt	nt	nt	9.2*	-3.9
O=C(CC1SCCNC1=O)Nc1ccc(F)c(Cl)c1 (stereo not given)	nt	nt	nt	-0.1	15.7*
COc1ccc(CC(=O)OCC(=O)N2N=C(c3ccccc3)CC2c2ccc(OC)cc2)cc1 (stereo not given)	-142.9	-15.0	2.4	8.9*	0.5
COc1ccc(NC(=O)CC23CC4CC(CC(C4)C2)C3)cn1	-26.7	nt	nt	1.2	-0.3
CS(=O)(=O)Nc1cccc(C2=NN(C(=O)c3ccccc3Cl)C(c3ccccc3O)C2)c1 (stereo not given)	37.5	-60.0	1.6	2.0	0.0
COC(=O)c1sc(S(=O)(=O)NCCC(=O)O)c(C(=O)OC)c1C	-42.9	nt	nt	2.0	2.4
CCOC(=O)C1=C(c2ccccc2)N=c2s/c(=C\c3ccco3)c(=O)n2C1c1cccs1 (stereo not given)	nt	-38.0	3.0	5.1	-4.5
Cc1ccc2c(n1)CC(C)(C)C/C2=N\O	90.5*	-3.2	nt	1.0	0.3
N#CCC(=O)Nc1ccc(C(=O)NCc2ccccn2)cc1	45.0	nt	nt	1.2	0.3
Cc1ccc(OCCSc2nc(NC(C)C)nc(NC(C)C)n2)cc1	22.2	-53.6	10.9	1.3	1.7
Cc1ccc2c(Cl)c(C)c(N3CCCC3)nc2n1	76.7*	-5.5	-4.8	1.2	-1.3
COc1ccccc1N1CCN(Cc2cc(Br)c(O)c3ncccc23)CC1	nt	96.6*	-15.6	-1.0	-0.3
O=C(c1ccc(F)cc1)C1CCN(C(=S)NCC2CCCO2)CC1 (stereo not given)	33.3	nt	nt	0.3	11.6*
COc1ccccc1C(CC(=O)c1ccccc1)CC(=O)c1ccccc1	12.8	nt	nt	11.3*	-4.6
CSc1ccc(/C=C(/Sc2nnc(-c3ccccc3)o2)C(=O)O)cc1	80.0*	nt	nt	3.5	6.1
Cc1ccc(NC(=O)CSc2ncnc3ccccc23)cc1S(=O)(=O)N1CCCCCC1	-13.3	-34.4	0.6	4.6	-1.2
SMILES	Insulin prom inh	BB579 growth dn	Yeast lifespan up	RAM inhibit	Efa HMGR inh
CC(C)(C)c1ccc(C(=O)Nc2cccc([N+](=O)[O-])c2)cc1	72.4*	-52.9	-3.6	2.1	-2.7
CCOc1ccc2[nH]c3c(N4CCN(c5ccccn5)CC4)ncnc3c2c1	87.5*	-49.0	-7.8	2.2	1.2
COc1ccccc1C(=O)NCc1ccc(-c2nc3ccccc3s2)cc1	nt	-16.6	-3.6	9.1*	-6.0
CCOC(=O)C1=C(C)N=C2SC(C(=O)OC)=CC(=O)N2C1c1cc(OC)c(OC)c(OC)c1 (stereo not given)	nt	-38.0	-0.9	1.8	-0.5
Cc1ccc2c(c1)-c1nc3ccccc3cc1C2=NC1CCCCC1	nt	47.0*	-9.6	2.0	-9.5
O=C(CCNS(=O)(=O)c1cccs1)NCc1ccccc1	15.4	-75.4	-4.7	0.7	0.1
COCC(C)n1c(C)cc(C(=O)COC(=O)c2oc3ccccc3c2C)c1C (stereo not given)	33.3	10.1	-3.9	3.2	1.4
Oc1cccc2ccc(/C=C/c3cccs3)nc12	43.5	58.6*	-18.1	-0.4	-0.6
Cn1c(=O)c2c(O)c(Cc3ccccc3)c(=O)[nH]c2n(C)c1=O	-7.7	-19.4	3.6	5.2	-1.1
O=C(NCc1cccc(C(F)(F)F)c1)C1CC(c2c(Cl)cccc2Cl)=NO1 (stereo not given)	-22.2	-27.2	-25.1	5.4	-8.4
CN(CCC#N)C(=O)COC(=O)c1ccc(CNS(=O)(=O)c2ccc(F)c(Cl)c2)cc1	nt	-25.9	-2.6	4.6	-2.0
CCOC(=O)C1(CC2CCCCO2)CCN(C(=O)NCc2ccccc2)CC1 (stereo not given)	nt	nt	nt	-0.2	2.9
O=S1(=O)C=C(Sc2nnc(-c3ccccc3)o2)c2ccccc21	-270.4	36.4	43.3*	2.6	0.3
CCCN(CCC)S(=O)(=O)c1ccc(C(=O)Nc2nc(-c3ccccc3)c(C(=O)OCC)s2)cc1	nt	-23.4	-3.9	3.5	1.1
Cc1cccc(/C=C/C(=O)c2cc(Br)ccc(=O)c2O)c1	-17.1	94.8*	-14.3	2.4	-6.2
O=C(Nc1ccccc1)NC1CCCc2ccccc21 (stereo not given)	nt	nt	nt	1.2	-4.6
O=C1C=CC(=O)N1N(c1ccccc1)c1ccccc1	61.9	-33.1	20.2	-1.1	-4.9
O=C(OCC(=O)N1CCc2ccccc21)c1nc(Cl)ccc1Cl	nt	nt	nt	2.0	-1.7
COc1ccc(S(=O)(=O)N2c3ccccc3OCC2c2ccccc2)cc1 (stereo not given)	nt	-19.6	-15.1	6.2	0.8
CCCNC(=O)CSc1nnc(-c2ccco2)n1C	nt	8.8	-17.2	1.2	0.1
Cc1cccc(-n2c(N)cc(=O)[nH]c2=S)c1C	-21.6	-17.2	-3.5	0.0	-3.3
CCN(c1ccccc1)S(=O)(=O)c1ccc(Cl)nc1	27.3	nt	nt	0.0	-1.9
CC(C)(C)NC(=O)/C(=C\c1ccco1)NC(=O)c1cccs1	-37.0	-23.9	4.3	1.3	10.6*
O=C(CSc1nnc(-c2ccco2)c(-c2ccco2)n1)c1ccccc1	-25.9	nt	nt	10.1*	0.0
C=C(C)C1CC=C(C)/C(=N/NC(=O)COc2ccc(C)cc2)C1 (stereo not given)	3.5	-33.2	nt	3.2	0.2
CCOC(=O)c1cc2c(ccn2-c2ccc(F)cc2)n1CC(=O)NC(C)(C)C	nt	nt	nt	6.4	-1.5
Cc1ccc(NC(=O)CN(C)S(=O)(=O)c2cccs2)cc1F	73.7*	-4.8	-6.3	0.0	-0.3
COc1cc(CNCCc2ccccc2)cc(Cl)c1OCc1ccccc1	-35.3	nt	nt	-0.6	-0.1
Cc1ccc(-c2cc3nc(-c4ccccc4)cc(N4CCOCC4)n3n2)cc1	-326.7	-14.0	nt	3.7	1.5
